The values that follow come from ChEMBL document CHEMBL1125656, “Novel indole-2-carboxylates as ligands for the strychnine-insensitive N-methyl-D-aspartate-linked glycine receptor” (J Med Chem, 1991).

A value given as a limit tells only on which side of the number the result lay.

In one assay the target is Glutamate NMDA receptor. The assay can be described thus: Inhibition of strychnine-insensitive [3H]MK-801 binding to the N-methyl-D-aspartate glutamate receptor of synaptic plasma membranes(SPM) prepared from rat forebrain. The format is cell-free. In a few lines: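 Membranes treated with 0.04% v/v Triton X-100 and washed extensively in 50 mM Tris acetate pH 7.4. SPM (0.2–0.4 mg) incubated with 5 nM [3H]MK-801, 10 nM L-glutamate and test compound in the same buffer for 30 min at 25 °C. Samples filtered on 0.05% polyethylenimine-treated GF/B filters and washed four times with cold buffer. Filters scintillation counted; nonspecific binding set with 60 μM MK-801.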
The molecule `O=C(O)Cc1c(C(=O)O)[nH]c2cc(Cl)ccc12` registered a half-inhibitory concentration (IC50) of 6.8 µM.

In a further assay the target is Glutamate NMDA receptor. The assay can be described thus: Inhibition of strychnine-insensitive [3H]glycine binding to the N-methyl-D-aspartate glutamate receptor of synaptic plasma membranes(SPM) prepared from rat forebrain. Type of assay: cell-free. In a few lines: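 Rat forebrain synaptic plasma membranes (male Sprague-Dawley, 30–45 days old), Triton X-100-washed; 0.2–0.4 mg incubated with 10 nM [3H]glycine and a range of compound concentrations in triplicate, in 50 mM Tris/acetate pH 7.4, for 10 min at 2 °C. Bound ligand separated by centrifugation (12000g, 15 min, 4 °C) or GF/B filtration, then scintillation counted. Nonspecific binding set with 100 μM glycine. Ki derived by logit-log analysis.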
On to `CCOC(=O)Cc1c(C(=O)OCCCN(C)C)[nH]c2cc(Cl)ccc12`, for which the inhibition constant Ki was more than 100 µM.

Molecule `O=C(O)Cc1c(CO)[nH]c2cc(Cl)ccc12` displayed a Ki of more than 30 µM.

With `CN(C)CCCNC(=O)Cc1c(C(=O)O)[nH]c2cc(Cl)ccc12`, the inhibition constant Ki was more than 30 µM.

In turn, `O=C(O)CCc1c(C(=O)O)[nH]c2ccccc12` displayed a Ki of more than 100 µM.

`O=C(O)CCCCc1c(C(=O)O)[nH]c2ccccc12`: the inhibition constant (Ki) is more than 100 µM.

`Cc1cc2c(CC(=O)O)c(C(=O)O)[nH]c2cc1Cl` displayed a Ki of more than 30 µM.

The molecule `O=C(O)Cc1c(C(=O)O)[nH]c2ccc(F)cc12` displayed a Ki of 14.1 µM. This counts as double-digit micromolar.

`O=C(O)CC1c2ccccc2OC1C(=O)O` (stereo not given): the Ki is more than 30 µM.

The molecule `O=C(O)Cc1c(C(=O)O)[nH]c2ccc(Br)cc12` yielded a Ki of 29.2 µM.

The molecule `O=C(O)c1[nH]c2cc(Cl)ccc2c1O` registered a Ki of more than 100 µM.

In turn, `CCOC(=O)Cc1c(C=O)[nH]c2cc(Cl)ccc12` gave a Ki of more than 30 µM.

Turning to `COc1ccc2[nH]c(C(=O)O)cc2c1`, the Ki was more than 100 µM.

Take `O=C(Cc1c(C(=O)O)[nH]c2cc(Cl)ccc12)NCCc1ccccc1`: the affinity, expressed as Ki, was 0.63 µM.

Regarding `O=C(O)c1cc2cc(Br)ccc2[nH]1`, the inhibition constant (Ki) is more than 100 µM.

Molecule `CCOC(=O)Cc1c(C(=O)O)[nH]c2cc(Cl)ccc12` registered an inhibition constant Ki of 0.68 µM.

In turn, `Cn1c(C(=O)O)c(CC(=O)O)c2ccccc21` showed a Ki of more than 100 µM.

In the case of `O=C(O)Cc1c(C(=O)O)[nH]c2c(Cl)cccc12`, the Ki is more than 30 µM.

`Cc1ccc2[nH]c(C(=O)O)cc2c1` gave a Ki of more than 100 µM.

On to `NC(=O)Cc1c(C(=O)O)[nH]c2cc(Cl)ccc12`, for which the inhibition constant Ki came to 1.18 µM. That is a single-digit micromolar value.

The molecule `O=C1Cc2c([nH]c3cc(Cl)ccc23)C(=O)O1` came in with an inhibition constant Ki of 75.1 µM.

Regarding `O=C(O)c1cc2ccccc2[nH]1` [INDOLE-2-CARBOXYLIC ACID], the Ki was more than 100 µM.

`CCC(C(=O)O)c1c(C(=O)O)[nH]c2ccccc12` (stereo not given) showed a Ki of more than 100 µM.

Regarding `O=C(O)c1cc2cc(F)ccc2[nH]1` [5-FLUOROINDOLE-2-CARBOXYLIC ACID], the Ki turned out to be 91 µM.

Consider `O=C(O)c1[nH]c2ccccc2c1CO`, for which the Ki is more than 100 µM.

Molecule `CN(C)C(=O)Cc1c(C(=O)O)[nH]c2cc(Cl)ccc12` displayed an inhibitory constant (Ki) of more than 30 µM.

In turn, `O=C(O)Cc1cc2ccccc2nc1C(=O)O` gave a Ki of more than 100 µM.

Regarding `O=C(O)Cc1c(C(=O)O)[nH]c2cc(Cl)ccc12`, the Ki stood at 1.61 µM.

For `CC(=O)Cc1c(C(=O)O)[nH]c2ccccc12`, the inhibitory constant (Ki) was 29.6 µM. This Ki is about 18-fold higher than that of the molecule before.

In the case of `CCOCCc1c(C(=O)O)[nH]c2cc(Cl)ccc12`, the Ki was 8.25 µM.

Regarding `O=C(O)c1cc2cc(Cl)ccc2[nH]1` [5-CHLOROINDOLE-2-CARBOXYLIC ACID], the Ki is more than 100 µM.

Regarding `O=C(Cc1c(C(=O)O)[nH]c2cc(Cl)ccc12)NCCO`, affinity was put at a Ki of 10.3 µM.

On to `O=C(O)c1[nH]c2ccccc2c1CCO`, for which the Ki was more than 30 µM.

As for `CC(C)OC(=O)Cc1c(C(=O)O)[nH]c2cc(Cl)ccc12`, the affinity, expressed as Ki, was 3.85 µM.

`CCOC(=O)Cc1c(CO)[nH]c2cc(Cl)ccc12` displayed an inhibition constant Ki of more than 30 µM.

`O=C(O)CCCc1c(C(=O)O)[nH]c2ccccc12` returned an inhibitory constant (Ki) of more than 100 µM.

Turning to `CCCOC(=O)Cc1c(C(=O)O)[nH]c2cc(Cl)ccc12`, the affinity, expressed as Ki, was 6.8 µM.

Molecule `CN(C)CCNC(=O)Cc1c(C(=O)NCCN(C)C)[nH]c2cc(Cl)ccc12` had an inhibition constant Ki of more than 30 µM.

Molecule `O=C(O)Cc1c(C(=O)O)oc2ccccc12` displayed a Ki of more than 100 µM.

Molecule `O=C(O)c1cc2c(OCc3ccccc3)cccc2[nH]1` yielded a Ki of more than 30 µM.

Take `O=C(O)C1Cc2ccccc2N1` (stereo not given): the Ki was more than 30 µM.

`O=C(O)c1cc2c(O)cccc2[nH]1` returned a Ki of more than 30 µM.

`O=C(O)Cc1c(C(=O)O)[nH]c2ccc(Cl)cc12` came in with a Ki of 10.9 µM.

As to `O=C(O)c1cc2c(C(=O)O)cccc2[nH]1`, the Ki is more than 100 µM.

In turn, `CCCNC(=O)Cc1c(C(=O)O)[nH]c2cc(Cl)ccc12` came in with an inhibition constant Ki of 0.47 µM.

The term IC50 denotes the point on the concentration scale where inhibition reaches its midpoint. High values mean a need for much substance, low ones inhibition by little substance. The Ki is the equilibrium dissociation constant of an inhibitor or competing ligand from its target.
